Data published in ChEMBL document CHEMBL5356984 (RSC Med Chem, 2023).
Active and inactive are the calls of the source. The calls are words filed in the database; no cut-off is given here.

Columns and labels:
[1] = Thermal stability of compound in boiling toluene at 120 degreeC assessed as time taken for compound decomposition at 1 mg/ml by HPLC analysis; type: physicochemical; conditions: read-out: T50
Heat shock protein HSP90 [2] = biological target: T1, Heat shock protein HSP90 (Homo sapiens, UniProt P07900+P08238); assay: Inhibition of HSP90 in human MCF7 cells assessed as decrease in HER2 level at 5 to 20 uM incubated for 48 hrs by Western blot analysis; type: cell-based; conditions: dose 5-20 µM
In short: (§1)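 MCF-7 or SKBr3 cells were exposed for 48 h, then trypsinised, PBS-washed and lysed in RIPA buffer with phosphatase and protease inhibitors. Cleared lysate (14 000 rpm, 4 °C, 15 min) was BCA-quantified, and 20 µg protein was run on SDS-PAGE and blotted. Blots were blocked in 5% milk, incubated with primary antibodies (1:1000) overnight at 4 °C, then HRP secondary, and developed by ECL. GAPDH (1:10000) was the loading control.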

SK-BR-3 [3] = assay: Induction of apoptosis in human SK-BR-3 cells assessed as late apoptotic cells at 5 uM incubated for 36 hrs by Annexin V/PI staining based flow cytometry (reference value: 4.95 %); type: functional
MCF7 [4] = assay: Induction of apoptosis in human MCF7 cells assessed as necrotic cells at 10 uM incubated for 36 hrs by Annexin V/PI staining based flow cytometry (reference value: 2.30 %); type: functional
SK-BR-3 [5] = assay: Antiproliferative activity against human SK-BR-3 cells assessed as inhibition of cell viability measured after 48 hrs by MTT assay; type: functional, cell-based; conditions: SK-BR-3, 48 h
In short: (§2)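 MTT cell viability read-out; IC50 obtained by non-linear regression of concentration–response data; values are mean ± SD of three independent experiments.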

SK-BR-3 [6] = assay: Induction of apoptosis in human SK-BR-3 cells assessed as early apoptotic cells at 20 uM incubated for 36 hrs by Annexin V/PI staining based flow cytometry (reference value: 2.73 %); type: functional
SK-BR-3 [7] = assay: Induction of apoptosis in human SK-BR-3 cells assessed as viable cells at 5 uM incubated for 36 hrs by Annexin V/PI staining based flow cytometry (reference value: 90.4 %); type: functional; conditions: read-out: Activity
SK-BR-3 [8] = assay: Induction of apoptosis in human SK-BR-3 cells assessed as increase in cleaved pro-caspase-8 level at 10 to 20 uM incubated for 48 hrs by Western blot analysis; type: functional, cell-based; conditions: dose 10-20 µM
In short: (§3)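 Cells exposed 48 h (DMSO vehicle control); trypsinized, lysed in RIPA with phosphatase/protease inhibitors; 20 μg protein on SDS-PAGE, blotted, blocked 5% milk 1 h; primary antibodies 1:1000 overnight at 4 °C, GAPDH 1:10000 as loading control; HRP secondary 1:1000–1:5000; ECL detection.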

MCF7 [9] = assay: Antiproliferative activity against human MCF7 cells assessed as inhibition of cell viability at 20 uM measured after 48 hrs by MTT assay relative to control; type: functional
MCF7 [10] = assay: Induction of apoptosis in human MCF7 cells assessed as viable cells at 10 uM incubated for 36 hrs by Annexin V/PI staining based flow cytometry (reference value: 90.5 %); type: functional; conditions: read-out: Activity
HEK-293T = assay: Cytotoxicity against HEK293T cells assessed as cell growth inhibition measured after 48 hrs by MTT assay; type: functional, cell-based; conditions: Homo sapiens; in short: as §2
MDA-MB-231 = assay: Antiproliferative activity against human MDA-MB-231 cells assessed as inhibition of cell viability measured after 48 hrs by MTT assay; type: functional, cell-based; conditions: MDA-MB-231, 48 h; in short: as §2
Heat shock protein HSP90 [11] = biological target: T1, Heat shock protein HSP90; assay: Inhibition of HSP90 in human SK-BR-3 cells assessed as decrease in AKT level at 5 to 20 uM incubated for 48 hrs by Western blot analysis; type: cell-based; conditions: dose 5-20 µM; in short: as §1
Heat shock protein HSP90 [12] = biological target: T1, Heat shock protein HSP90; assay: Inhibition of HSP90 in human MCF7 cells assessed as decrease in phosphorylated AKT level at 5 to 20 uM incubated for 48 hrs by Western blot analysis; type: cell-based; conditions: dose 5-20 µM; in short: as §1
MCF7 [13] = assay: Effect on HSP70 level in human MCF7 cells at 10 uM incubated for 36 hrs by DAPI staining based immunofluorescence analysis; type: functional, cell-based
In short: (§4)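 Cells treated 36 h with DMSO vehicle control, then fixed with 4% paraformaldehyde 15 min, permeabilized with 0.2% Triton X-100 5 min, blocked with 3% BSA 15 min; primary antibody then fluorescent secondary antibody, each 1 h at room temperature; HSP70 green, HSF-1 red, nuclei DAPI; imaged by fluorescence microscopy.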

[14] = Metabolic stability in simulated intestinal fluid at 37 degreeC at 1 mg/ml measured upto 1 hr by HPLC analysis; type: ADME; conditions: simulated gi fluid
In short: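 Compound at 1 mg mL−1 was incubated in simulated intestinal fluid at 37 °C for up to 1 h. Remaining percentage was measured by HPLC on a C18 column (5 µm, 4.6 × 250 mm), eluting with 95% MeOH/5% H2O.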

MCF7 [15] = assay: Effect on HSF-1 level in human MCF7 cells assessed as nuclear accumulation at 10 uM incubated for 36 hrs by DAPI staining based immunofluorescence analysis; type: functional, cell-based; in short: as §4
MCF7 [16] = assay: Induction of apoptosis in human MCF7 cells assessed as necrotic cells at 20 uM incubated for 36 hrs by Annexin V/PI staining based flow cytometry (reference value: 2.30 %); type: functional
SK-BR-3 [17] = assay: Effect on HSP70 level in human SK-BR-3 cells at 5 to 20 uM incubated for 48 hrs by Western blot analysis; type: functional, cell-based; conditions: dose 5-20 µM; in short: as §3
MCF7 [18] = assay: Induction of apoptosis in human MCF7 cells assessed as viable cells at 5 uM incubated for 36 hrs by Annexin V/PI staining based flow cytometry (reference value: 90.5 %); type: functional; conditions: read-out: Activity
MCF7 [19] = assay: Induction of apoptosis in human MCF7 cells assessed as early apoptotic cells at 20 uM incubated for 36 hrs by Annexin V/PI staining based flow cytometry (reference value: 1.13 %); type: functional
MCF7 [20] = assay: Induction of apoptosis in human MCF7 cells assessed as late apoptotic cells at 5 uM incubated for 36 hrs by Annexin V/PI staining based flow cytometry (reference value: 6.02 %); type: functional
SK-BR-3 [21] = assay: Induction of apoptosis in human SK-BR-3 cells assessed as early apoptotic cells at 5 uM incubated for 36 hrs by Annexin V/PI staining based flow cytometry (reference value: 2.73 %); type: functional
SK-BR-3 [22] = assay: Induction of apoptosis in human SK-BR-3 cells assessed as late apoptotic cells at 10 uM incubated for 36 hrs by Annexin V/PI staining based flow cytometry (reference value: 4.95 %); type: functional
MCF7 [23] = assay: Induction of cell cycle arrest in human MCF7 cells assessed as accumulation of cells at G1 phase at 5 to 10 uM incubated for 36 hrs by PI staining based flow cytometry; type: functional; conditions: dose 5-10 µM
In short: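 Following 36 h treatment (0, 5, 10 μM), trypsinized cells fixed overnight in 70% ethanol, treated with RNase (0.2 mg/mL) and PI (0.1 mg/mL) for 20 min, then analysed by flow cytometry for cell-cycle distribution; n = 3 versus control.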

Heat shock protein HSP90 [24] = biological target: T1, Heat shock protein HSP90; assay: Competitive binding affinity to N-terminal HSP90 (unknown origin) at 0.03 to 16 uM incubated for 3 hrs in presence of FITC-GA by fluorescence polarization assay; type: protein assay; conditions: dose 0.03-16 µM
In short: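 Competition against FITC-geldanamycin (5 nM) for HSP90α (10 nM) in reaction buffer with 1% BSA, DMSO <1%; compounds at 0.03–16.0 μM final; 3 h at room temperature; fluorescence polarization read at ex 485/em 530 nm; activity% = (FPdrug − FPbackground)/(FPenzyme − FPbackground) × 100, curve-fitted.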

In the case of `CN1CCN(/C=C/C(=O)/C=C/c2cccc(O[Si](C)(C)C(C)(C)C)c2)CC1`, the half-life at 1 mg/ml [1] is reported as > 720 min, the inhibition (Heat shock protein HSP90 [2]) is reported as “Active” and the Activity (SK-BR-3 [3]) is reported as 5.82%. For the same compound, the Activity (MCF7 [4]) was 10.1%, the IC50 (SK-BR-3 [5]) was 12.1 µM and the Activity (SK-BR-3 [6]) was 47.7%. The viability at 5 µM (SK-BR-3 [7]) was 89.6%, the Activity (SK-BR-3 [8]) was “Active” and the inhibition at 20 µM (MCF7 [9]) was > 50%. The viability at 10 µM (MCF7 [10]) was 65.6%, the IC50 (HEK-293T) was 32.6 µM and the IC50 (MDA-MB-231) was 11.7 µM. For the same compound, the inhibition (Heat shock protein HSP90 [11]) was “Active”, the inhibition (Heat shock protein HSP90 [12]) was “Active” and the Activity (MCF7 [13]) was “inactive”. For the same compound, the Stability [14] was “Stable”, the Activity (MCF7 [15]) was “inactive” and the Activity (MCF7 [16]) was 16.2%. For the same compound, the Activity (SK-BR-3 [17]) was “inactive”, the viability at 5 µM (MCF7 [18]) was 80% and the Activity (MCF7 [19]) was 3.58%. It also gave an Activity (MCF7 [20]) of 9.96%, an Activity (SK-BR-3 [21]) of 2.76% and an Activity (SK-BR-3 [22]) of 8.42%. For the same compound, the Activity (MCF7 [23]) was “Active” and the Activity (Heat shock protein HSP90 [24]) was “inactive”.
